IDH1 mut inh = inhibitors of human IDH1 R132H. IDH1 R132H reductase, diaphorase/resazurin fluorescence, 60 min. O75874. AID 624101. 70,000 tested, 0.18% active. inhibition, % at 10 µM; in the data active = inhibition above about 34%; inconclusive = no clear call, values can overlap the other calls; inactive = below about 11%;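 also: 0% = DMSO and 100% = no enzyme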
Target sequence (O75874 whole entry R132H): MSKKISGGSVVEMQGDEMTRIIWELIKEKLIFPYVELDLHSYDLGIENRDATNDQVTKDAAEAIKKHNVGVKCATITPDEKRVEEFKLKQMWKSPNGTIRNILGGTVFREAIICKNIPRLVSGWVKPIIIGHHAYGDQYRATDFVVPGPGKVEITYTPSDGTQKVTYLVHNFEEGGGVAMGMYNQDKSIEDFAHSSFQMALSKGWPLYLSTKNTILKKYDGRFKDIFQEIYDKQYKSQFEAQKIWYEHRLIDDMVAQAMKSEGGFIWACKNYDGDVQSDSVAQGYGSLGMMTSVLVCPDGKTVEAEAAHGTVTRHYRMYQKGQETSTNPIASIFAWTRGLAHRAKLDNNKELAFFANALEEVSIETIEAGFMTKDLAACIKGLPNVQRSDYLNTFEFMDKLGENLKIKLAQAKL
Pf Dd2 growth = blocks growth of Plasmodium falciparum Dd2 parasites. P. falciparum Dd2 growth, SYBR Green, 72 h; active compounds read low. activity change, % at 10 µM. 94,000 tested, 2.3% active. AID 1159554; in the data active = activity change below about -80%; inconclusive = no clear call, values can overlap the other calls
GASC1 inh = blocks human GASC-1 (KDM4C) demethylase activity | Q9H3R0 | GST-KDM4C 2-372, H3K9me3 peptide, LANCE TR-FRET | inhibition, % at 12.5 µM | 96,000 tested, 0.15% active | AID 720574;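 active = mean replicate inhibition above about 25%, with at least 55% of replicates also reaching it, limit read from the data, passing the limit was not always enough; inconclusive = only one of those two conditions met; inactive = neither condition met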
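System: N-terminal GST-fused human GASC-1 (KDM4C) fragment, residues 2-372 / Amount: 10 nM GST-KDM4C in enzyme reaction / Also added: H3K9me3 peptide with Fe(II)/2OG / Times: 30 min demethylation and 1 h detection at room temperature / Signal: LANCE TR-FRET / Read-out basis: Fall in 671/618 emission ratio as inhibition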
Tcruzi prolif = T. cruzi proliferation inhibition | T. cruzi beta-gal in NIH3T3, GalScreen luminescence, 90 h | inhibition, % at 8.34 µM | 77,000 tested, 5.9% active | AID 624255;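 active = mean inhibition above about 93%, with at least 55% of replicates each passing it, limit read from the data, passing the limit was not always enough; inconclusive = only one of those two conditions holds; inactive = neither condition holds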
* = called active by the depositor; ? = inconclusive; · = no result given; ! = not active in a repeat. An excerpt weighted towards active compounds, which were near 5.8% of everything screened.

SMILES	IDH1 mut inh	Pf Dd2 growth	GASC1 inh	Tcruzi prolif
O=C(CCCCCC(=O)Nc1ccccc1O)N/N=C\c1cc(O)ccc1O	49.8*	·	·	·
C[C@H](CO)N1C[C@H](C)[C@H](CN(C)C(=O)c2ccc(F)cc2)OCc2ccccc2-c2c(n(C)c3ccccc23)C1=O	0.5	-85.7*	-1.8	59.7
CCOC(=O)CC(c1ccccc1)S(=O)(=O)O (centres undefined)	0.3	·	·	·
O=C(C[C@H]1CC[C@@H]2[C@H](COC[C@@H](O)CN2C(=O)Nc2ccc(F)cc2)O1)NCCc1ccncc1	·	4.2	-2.2	71.8
COc1ccc(Cl)cc1CN1CCC(CNC(=O)Nc2cccc(Cl)c2)CC1	-0.2	·	·	·
COc1ccc(NC(=O)N(C)C[C@@H]2OCc3ccccc3-c3c(n(C)c4ccccc34)C(=O)N([C@@H](C)CO)C[C@@H]2C)c(OC)c1	-0.8	-83.3*	-1.3	53.3
CN1c2ccc(-c3ccc(F)cc3)cc2[C@H]2[C@H](CCN2C(=O)C2CCOCC2)[C@H]1CO	·	25.7	1.1	88.5
C[C@@H]1CN([C@H](C)CO)C(=O)Cc2cc(NS(=O)(=O)c3ccc(Cl)cc3)ccc2O[C@@H]1CN(C)Cc1ccc(C(=O)Nc2ccccc2N)cc1	-0.4	-84.9*	4.6	·
C[C@@H]1CN([C@H](C)CO)C(=O)c2cc(NC(=O)Nc3cccc4ccccc34)ccc2O[C@@H](C)CCCCO[C@@H]1CN(C)CC1CCCCC1	·	-88.3*	-4.6	121.8
C[C@H](CO)N1C[C@H](C)[C@@H](CN(C)C(=O)Cc2ccccc2)OCc2ccccc2-c2c(n(C)c3ccccc23)C1=O	·	-81.1*	-1.5	59.9
C[C@H](CO)N1C[C@H](C)[C@H](CN(C)Cc2ccc(Cl)c(Cl)c2)Oc2c(NC(=O)CCCCCC(=O)Nc3ccccc3N)cccc2C1=O	0.5	-88.4*	-0.3	·
C[C@H](CO)N1C[C@H](C)[C@@H](CN(C)S(=O)(=O)c2cn(C)cn2)Oc2ccc(NC(=O)CCC(F)(F)F)cc2CC1=O	9.7	41.9	25.7*	-10.8
CN(C)c1ccc2c(c1)[C@@H]1C[C@H](CC(=O)NCc3ccccc3)O[C@@H](CO)[C@@H]1O2	-1.6	-35.7	46.7*	41.9
COc1ccc(NC(=O)N(C)C[C@H]2OCCCC[C@H](C)Oc3ccc(NC(=O)Nc4ccc(C(F)(F)F)cc4)cc3C(=O)N([C@H](C)CO)C[C@@H]2C)cc1	0.6	-4.2	-0.3	?
C[C@@H]1CN([C@H](C)CO)S(=O)(=O)c2ccc(C#CCN(C)C)cc2O[C@@H]1CN(C)Cc1ccncc1	5.4	5.8	5.3	24.6
COc1ccc(NC(=O)Nc2ccc3c(c2)C(=O)N([C@H](C)CO)C[C@H](C)[C@H](CN(C)S(=O)(=O)c2cccs2)OCCCC[C@@H](C)O3)cc1	-2.8	-57.8	-2.6	-21.5
C[C@@H]1CCCCO[C@H](CN(C)C(=O)c2ccccc2)[C@@H](C)CN([C@@H](C)CO)C(=O)c2cc(NC(=O)Nc3ccc4c(c3)OCO4)ccc2O1	0.6	-81.3*	0.2	35.7
O=C(c1ccccc1F)N1CC[C@@H]2[C@H]1c1cc(-c3ccc(F)cc3)ccc1N[C@@H]2CO	·	5.1	-0.9	93.5
C[C@@H]1CCCCO[C@H](CN(C)S(=O)(=O)c2ccc(F)cc2)[C@@H](C)CN([C@@H](C)CO)C(=O)c2cc(NC(=O)c3ccccc3)ccc2O1	0.0	-84.2*	0.1	·
Cn1cnnc1SCC(=O)c1ccc([N+](=O)[O-])cc1	0.3	·	·	·
C[C@@H]1CCCCO[C@H](CN(C)C(=O)Nc2ccccc2)[C@@H](C)CN([C@H](C)CO)C(=O)c2cc(NC(=O)Nc3ccc(C(F)(F)F)cc3)ccc2O1	·	-24.4	-1.1	·
CCc1cc(C(=O)OC)c(NC(=O)c2cc(-c3cccnc3)nc3ccc(Br)cc23)s1	-0.2	·	·	·
O=C1O[C@@H](c2ccccc2)[C@@H](c2ccccc2)N2[C@@H](c3ccc(O)cc3)[C@]3(C(=O)Nc4ccccc43)[C@@H](C(=O)N3CCN(c4ncccn4)CC3)[C@H]12	0.4	·	·	·
CCN(CC)c1ccc(/C=N/NC(=O)c2ccccn2)c(O)c1	0.2	·	·	·
COc1ccccc1-c1cccc(-c2nc(C(=O)Nc3nccs3)cc3c2[C@H](CCO)N(C(=O)CC2CC2)C3)c1	·	-85.6*	6.4	·
SMILES	IDH1 mut inh	Pf Dd2 growth	GASC1 inh	Tcruzi prolif
COc1ccc(S(=O)(=O)N(C)C[C@H]2OCCCC[C@H](C)Oc3ccc(NC(=O)c4ccccc4)cc3C(=O)N([C@H](C)CO)C[C@H]2C)cc1	·	-87.4*	0.2	57.0
COc1ccc(S(=O)(=O)N(C)C[C@@H]2OCCCC[C@@H](C)Oc3ccc(NC(=O)Nc4ccc5c(c4)OCO5)cc3C(=O)N([C@H](C)CO)C[C@@H]2C)cc1	·	-84.3*	6.0	36.7
C[C@@H]1CN([C@@H](C)CO)C(=O)c2cc(NC(=O)Nc3cccc4ccccc34)ccc2O[C@@H](C)CCCCO[C@@H]1CN(C)C(=O)c1ccccc1	·	-44.1	4.0	-3.0
COc1ccccc1NC(=O)N(C)C[C@@H]1Oc2ncc(C#CC(C)C)cc2C(=O)N([C@@H](C)CO)C[C@H]1C	0.6	-82.3*	6.8	50.6
Cc1ccc(C)c(S(=O)(=O)/N=C(\c2ccccc2)N(C)C)c1	-0.5	·	·	·
C[C@H]1CN([C@@H](C)CO)S(=O)(=O)c2ccc(-c3ccc(F)cc3)cc2O[C@H]1CN(C)CC1CC1	-3.6	-82.0*	4.7	·
C[C@@H]1CN([C@H](C)CO)C(=O)Cc2cc(NC(=O)Nc3ccccc3)ccc2O[C@H]1CN(C)CC1CC1	0.1	-15.7	-0.3	-38.2
C[C@@H](NC(=O)C[C@H]1C[C@@H]2c3cc(NS(=O)(=O)c4ccc(F)cc4)ccc3O[C@@H]2[C@H](CO)O1)c1ccccc1	-0.2	-98.9*	-0.7	63.7
O=C(Nc1ccc(Cl)cc1)N[C@@H]1CC[C@H](CCn2cc(-c3ccccc3F)nn2)O[C@H]1CO	0.1	-48.0	-0.5	24.9
Cc1cc2ccccc2n2c(SCC(=O)NCc3ccco3)nnc12	-0.5	·	·	·
COCC(=O)N1[C@H](C#N)[C@H](c2ccccc2)[C@H]1CO	·	13.9	-5.5	86.2
COc1ccc(S(=O)(=O)N(C)C[C@@H]2OCCCC[C@@H](C)Oc3ccc(NS(=O)(=O)c4ccc(C)cc4)cc3C(=O)N([C@@H](C)CO)C[C@H]2C)cc1	·	-42.6	-0.2	101.6*
C[C@H]1CN([C@@H](C)CO)C(=O)c2c(c3ccccc3n2C)-c2ccccc2CO[C@@H]1CN(C)S(=O)(=O)c1ccc(F)cc1	·	-90.7*	-2.7	83.2
O=C(CSc1n[nH]c(-c2ccncc2)n1)Nc1ccc(Cl)cc1Cl	0.4	·	·	·
COc1ccc2c3c([nH]c2c1)[C@@H](CO)N(C(=O)Nc1ccc(F)cc1)CC31CCN(S(=O)(=O)c2ccccc2)CC1	·	-84.3*	-0.4	·

Screens deposited in PubChem BioAssay by Broad Institute.
